Experiments:
Aurora kinase A = biological target: T1, Aurora kinase A (Homo sapiens, UniProt O14965); experiment: Inhibition of Aurora A auto-phosphorylation in human HCT116 cells after 4 hrs by Western blot analysis; assay type: cell-based
T1 sequence (O14965 whole entry): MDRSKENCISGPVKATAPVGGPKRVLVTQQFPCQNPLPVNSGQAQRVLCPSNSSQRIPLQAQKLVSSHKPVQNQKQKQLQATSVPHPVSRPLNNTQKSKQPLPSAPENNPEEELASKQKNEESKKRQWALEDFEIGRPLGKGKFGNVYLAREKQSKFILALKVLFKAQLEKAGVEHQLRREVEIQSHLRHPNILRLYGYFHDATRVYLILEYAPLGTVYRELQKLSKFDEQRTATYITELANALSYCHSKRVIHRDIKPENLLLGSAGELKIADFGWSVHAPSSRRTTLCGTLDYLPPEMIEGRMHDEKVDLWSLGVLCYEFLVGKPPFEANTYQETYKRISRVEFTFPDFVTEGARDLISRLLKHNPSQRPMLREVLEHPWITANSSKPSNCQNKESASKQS
Summary of the method: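 Cells treated with compound in dose response for 4 h. Phospho-Aurora A (auto-phosphorylation) read by western blot. EC50 derived from dose-response curves over three replicate experiments.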

[1] = biological target: Serine/threonine-protein kinase B-raf (Homo sapiens) (UniProt P15056); experiment: Binding affinity to wild-type human partial length BRAF (S429 to E741 residues) expressed in HEK293 cells at 1 uM by Kinomescan method relative to control; assay type: cell-based
[2] = biological target: Calcium/calmodulin-dependent protein kinase type IV (Homo sapiens) (UniProt Q16566); experiment: Binding affinity to wild-type human partial length CAMK4 (A22 to A322 residues) expressed in Escherichia coli BL21 at 1 uM by Kinomescan method relative to control
[3] = biological target: Cyclin-dependent kinase 13 (Homo sapiens) (UniProt Q14004); experiment: Binding affinity to wild-type human partial length CDC2L5 (H675 to S1054 residues) expressed in HEK293 cells at 1 uM by Kinomescan method relative to control; assay type: cell-based
[4] = biological target: CDK4/Cyclin D3 (Homo sapiens) (UniProt P11802+P30281); experiment: Binding affinity to wild-type human full length CDK4/cyclinD3 (M1 to E303 residues) expressed in HEK293 cells at 1 uM by Kinomescan method relative to control; assay type: cell-based
[5] = biological target: Serine/threonine-protein kinase Chk2 (Homo sapiens) (UniProt O96017); experiment: Binding affinity to wild-type human partial length CHEK2 (S253 to E574 residues) expressed in Escherichia coli BL21 at 1 uM by Kinomescan method relative to control
[6] = biological target: Citron Rho-interacting kinase (Homo sapiens) (UniProt O14578); experiment: Binding affinity to wild-type human partial length CIT (M68 to E432 residues) expressed in Escherichia coli BL21 at 1 uM by Kinomescan method relative to control
[7] = biological target: Death-associated protein kinase 1 (Homo sapiens) (UniProt P53355); experiment: Binding affinity to wild-type human partial length DAPK1 (M1 to F296 residues) expressed in Escherichia coli BL21 at 1 uM by Kinomescan method relative to control
Chain of Death-associated protein kinase 1 (Homo sapiens) (P53355 whole entry, looked up, the tested form may be a part): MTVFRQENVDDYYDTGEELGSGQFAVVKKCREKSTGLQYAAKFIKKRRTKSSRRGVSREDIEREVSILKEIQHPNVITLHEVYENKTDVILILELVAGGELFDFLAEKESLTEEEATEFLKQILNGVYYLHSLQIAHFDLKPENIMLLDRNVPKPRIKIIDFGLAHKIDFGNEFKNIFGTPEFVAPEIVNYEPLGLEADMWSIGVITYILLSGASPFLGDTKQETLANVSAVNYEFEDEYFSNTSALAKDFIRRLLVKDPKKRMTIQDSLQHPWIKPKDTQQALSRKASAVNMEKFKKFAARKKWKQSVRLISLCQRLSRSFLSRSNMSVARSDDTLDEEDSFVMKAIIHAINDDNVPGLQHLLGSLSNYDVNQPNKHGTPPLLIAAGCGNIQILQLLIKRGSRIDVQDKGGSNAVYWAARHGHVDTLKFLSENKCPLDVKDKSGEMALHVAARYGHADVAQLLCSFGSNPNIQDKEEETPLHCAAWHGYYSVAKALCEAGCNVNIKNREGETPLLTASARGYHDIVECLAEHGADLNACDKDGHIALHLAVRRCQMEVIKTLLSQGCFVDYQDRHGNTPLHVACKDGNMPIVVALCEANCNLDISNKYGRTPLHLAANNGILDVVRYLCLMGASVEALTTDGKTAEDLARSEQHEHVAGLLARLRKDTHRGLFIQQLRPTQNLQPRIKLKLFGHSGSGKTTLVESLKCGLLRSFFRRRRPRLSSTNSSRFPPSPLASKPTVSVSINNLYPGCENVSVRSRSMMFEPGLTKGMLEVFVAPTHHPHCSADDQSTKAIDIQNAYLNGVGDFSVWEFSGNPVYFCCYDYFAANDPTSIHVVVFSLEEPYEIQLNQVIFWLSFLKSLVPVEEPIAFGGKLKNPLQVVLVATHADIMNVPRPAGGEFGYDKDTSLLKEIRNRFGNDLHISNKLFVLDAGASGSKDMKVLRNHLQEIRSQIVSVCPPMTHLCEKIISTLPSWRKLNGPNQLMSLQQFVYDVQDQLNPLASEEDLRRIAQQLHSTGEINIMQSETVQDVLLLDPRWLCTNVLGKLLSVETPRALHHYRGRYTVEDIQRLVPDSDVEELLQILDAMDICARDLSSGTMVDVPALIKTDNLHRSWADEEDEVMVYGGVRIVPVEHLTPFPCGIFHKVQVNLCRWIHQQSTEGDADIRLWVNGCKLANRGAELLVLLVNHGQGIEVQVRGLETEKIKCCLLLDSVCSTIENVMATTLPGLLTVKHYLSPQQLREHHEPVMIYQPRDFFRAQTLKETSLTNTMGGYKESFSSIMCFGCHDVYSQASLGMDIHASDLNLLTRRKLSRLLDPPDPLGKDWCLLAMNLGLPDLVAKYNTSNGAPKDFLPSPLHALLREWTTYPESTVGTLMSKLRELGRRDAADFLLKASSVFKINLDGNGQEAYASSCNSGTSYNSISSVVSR

[8] = biological target: Death-associated protein kinase 2 (Homo sapiens) (UniProt Q9UIK4); experiment: Binding affinity to wild-type human full length DAPK2 (M1 to S370 residues) expressed in Escherichia coli BL21 at 1 uM by Kinomescan method relative to control
Chain of Death-associated protein kinase 2 (Homo sapiens) (Q9UIK4 whole entry, looked up, the tested form may be a part): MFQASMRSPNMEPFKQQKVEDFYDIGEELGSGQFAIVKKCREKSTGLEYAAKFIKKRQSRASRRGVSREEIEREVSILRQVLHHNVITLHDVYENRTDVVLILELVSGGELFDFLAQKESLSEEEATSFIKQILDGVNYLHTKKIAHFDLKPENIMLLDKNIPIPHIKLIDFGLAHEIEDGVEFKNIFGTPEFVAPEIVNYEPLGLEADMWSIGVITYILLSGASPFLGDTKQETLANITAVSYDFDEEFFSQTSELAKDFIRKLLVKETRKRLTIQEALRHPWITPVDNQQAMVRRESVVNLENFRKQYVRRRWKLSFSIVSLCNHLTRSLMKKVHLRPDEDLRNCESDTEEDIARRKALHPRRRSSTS
Summary of the method: (§1)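 Run as one kinome-wide competition binding panel with each compound at a single fixed concentration. Results were plotted as a kinome-wide selectivity map.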

[9] = biological target: Mitogen-activated protein kinase 3 (Homo sapiens) (UniProt P27361); experiment: Binding affinity to wild-type human full length ERK1 (M1 to P379 residues) expressed in Escherichia coli BL21 at 1 uM by Kinomescan method relative to control; summary of the method: as §1
Chain of Mitogen-activated protein kinase 3 (Homo sapiens) (P27361 whole entry, the tested form may be a part): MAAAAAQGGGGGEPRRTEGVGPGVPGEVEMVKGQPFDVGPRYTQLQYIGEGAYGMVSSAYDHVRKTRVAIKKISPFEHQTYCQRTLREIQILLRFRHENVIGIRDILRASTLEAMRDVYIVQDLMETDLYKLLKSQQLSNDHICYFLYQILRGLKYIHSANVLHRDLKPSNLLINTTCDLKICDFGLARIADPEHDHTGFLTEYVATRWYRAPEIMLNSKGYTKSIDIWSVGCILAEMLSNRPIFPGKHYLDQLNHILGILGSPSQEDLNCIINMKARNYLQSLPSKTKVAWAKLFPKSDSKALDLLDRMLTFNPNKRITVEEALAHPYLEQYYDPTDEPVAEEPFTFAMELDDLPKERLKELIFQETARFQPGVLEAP

[10] = biological target: Mitogen-activated protein kinase 7 (Homo sapiens) (UniProt Q13164); experiment: Binding affinity to wild-type human partial length ERK5 (M1 to A409 residues) expressed in Escherichia coli BL21 at 1 uM by Kinomescan method relative to control
Chain of Mitogen-activated protein kinase 7 (Homo sapiens) (Q13164 2-816 limits assumed): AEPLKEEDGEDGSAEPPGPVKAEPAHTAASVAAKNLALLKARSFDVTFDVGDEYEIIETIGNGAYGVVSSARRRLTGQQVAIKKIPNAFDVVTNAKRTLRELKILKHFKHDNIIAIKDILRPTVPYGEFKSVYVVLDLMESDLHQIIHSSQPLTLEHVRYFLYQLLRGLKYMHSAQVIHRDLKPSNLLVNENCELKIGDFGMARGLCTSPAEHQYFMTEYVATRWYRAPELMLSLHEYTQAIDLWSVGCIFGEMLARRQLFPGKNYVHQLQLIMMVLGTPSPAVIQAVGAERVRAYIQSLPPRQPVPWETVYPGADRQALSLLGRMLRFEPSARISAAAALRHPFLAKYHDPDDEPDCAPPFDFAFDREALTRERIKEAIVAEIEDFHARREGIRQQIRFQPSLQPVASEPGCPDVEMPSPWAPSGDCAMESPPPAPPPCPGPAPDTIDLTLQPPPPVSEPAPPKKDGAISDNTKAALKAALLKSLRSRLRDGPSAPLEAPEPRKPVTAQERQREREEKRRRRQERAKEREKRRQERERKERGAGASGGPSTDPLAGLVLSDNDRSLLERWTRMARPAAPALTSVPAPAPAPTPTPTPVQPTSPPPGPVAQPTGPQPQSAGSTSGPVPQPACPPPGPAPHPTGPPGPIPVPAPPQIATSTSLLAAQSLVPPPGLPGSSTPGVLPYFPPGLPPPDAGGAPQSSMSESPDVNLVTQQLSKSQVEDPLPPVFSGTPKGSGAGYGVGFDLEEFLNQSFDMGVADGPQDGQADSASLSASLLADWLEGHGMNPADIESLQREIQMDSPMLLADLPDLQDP

[11] = biological target: Glycogen synthase kinase-3 alpha (Homo sapiens) (UniProt P49840); experiment: Binding affinity to wild-type human full length GSK3A (M1 to S483 residues) expressed in Escherichia coli BL21 at 1 uM by Kinomescan method relative to control; summary of the method: as §1
[12] = biological target: Insulin-like growth factor 1 receptor (Homo sapiens) (UniProt P08069); experiment: Binding affinity to wild-type human partial length IGF1R (L972 to D1294 residues) expressed in Escherichia coli BL21 at 1 uM by Kinomescan method relative to control
[13] = biological target: Mitogen-activated protein kinase kinase kinase 13 (Homo sapiens) (UniProt O43283); experiment: Binding affinity to wild-type human full length LZK (M1 to W966 residues) expressed in HEK293 cells at 1 uM by Kinomescan method relative to control; assay type: cell-based; summary of the method: as §1
Chain of Mitogen-activated protein kinase kinase kinase 13 (Homo sapiens) (O43283 whole entry, the tested form may be a part): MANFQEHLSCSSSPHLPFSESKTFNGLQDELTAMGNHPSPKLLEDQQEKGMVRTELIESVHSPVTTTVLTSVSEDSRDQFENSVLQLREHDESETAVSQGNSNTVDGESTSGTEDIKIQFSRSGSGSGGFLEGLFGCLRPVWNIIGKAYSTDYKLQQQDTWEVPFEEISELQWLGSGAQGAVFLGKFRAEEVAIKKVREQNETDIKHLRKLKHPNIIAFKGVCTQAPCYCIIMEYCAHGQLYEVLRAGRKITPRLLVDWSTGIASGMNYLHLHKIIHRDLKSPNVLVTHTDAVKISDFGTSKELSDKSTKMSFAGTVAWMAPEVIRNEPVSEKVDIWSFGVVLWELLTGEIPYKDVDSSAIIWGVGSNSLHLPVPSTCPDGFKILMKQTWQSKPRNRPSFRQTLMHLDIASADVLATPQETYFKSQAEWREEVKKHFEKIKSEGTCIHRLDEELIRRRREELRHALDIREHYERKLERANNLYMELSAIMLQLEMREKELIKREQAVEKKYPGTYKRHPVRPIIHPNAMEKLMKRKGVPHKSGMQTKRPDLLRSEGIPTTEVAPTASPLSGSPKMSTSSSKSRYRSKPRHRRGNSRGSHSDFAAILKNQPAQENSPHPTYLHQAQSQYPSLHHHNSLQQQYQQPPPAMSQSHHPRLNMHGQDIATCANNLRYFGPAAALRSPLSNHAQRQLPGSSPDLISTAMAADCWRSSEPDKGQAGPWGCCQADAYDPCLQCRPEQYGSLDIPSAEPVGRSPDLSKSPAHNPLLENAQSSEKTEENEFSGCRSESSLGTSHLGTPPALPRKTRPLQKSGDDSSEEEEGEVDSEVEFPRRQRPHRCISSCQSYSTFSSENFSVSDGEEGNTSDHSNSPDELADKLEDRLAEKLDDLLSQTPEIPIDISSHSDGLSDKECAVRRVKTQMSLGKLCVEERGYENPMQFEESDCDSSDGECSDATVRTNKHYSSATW

[14] = biological target: Dual specificity mitogen-activated protein kinase kinase 6 (Homo sapiens) (UniProt P52564); experiment: Binding affinity to wild-type human partial length MEK6 (K36 to D334 residues) expressed in Escherichia coli BL21 at 1 uM by Kinomescan method relative to control
[15] = biological target: Cyclin-dependent kinase 2 homolog (Plasmodium falciparum (isolate 3D7)) (UniProt P61075); experiment: Binding affinity to wild-type Plasmodium falciparum full length PK5 (M1 to N288 residues) expressed in HEK293 cells at 1 uM by Kinomescan method relative to control; assay type: cell-based
[16] = biological target: Phosphatidylinositol 4,5-bisphosphate 3-kinase catalytic subunit delta isoform (Homo sapiens) (UniProt O00329); experiment: Binding affinity to wild-type human partial length PIK3CD (R108 to Q1044 residues) expressed in HEK293 cells at 1 uM by Kinomescan method relative to control; assay type: cell-based
Chain of Phosphatidylinositol 4,5-bisphosphate 3-kinase catalytic subunit delta isoform (Homo sapiens) (O00329 whole entry, the tested form may be a part, canonical isoform): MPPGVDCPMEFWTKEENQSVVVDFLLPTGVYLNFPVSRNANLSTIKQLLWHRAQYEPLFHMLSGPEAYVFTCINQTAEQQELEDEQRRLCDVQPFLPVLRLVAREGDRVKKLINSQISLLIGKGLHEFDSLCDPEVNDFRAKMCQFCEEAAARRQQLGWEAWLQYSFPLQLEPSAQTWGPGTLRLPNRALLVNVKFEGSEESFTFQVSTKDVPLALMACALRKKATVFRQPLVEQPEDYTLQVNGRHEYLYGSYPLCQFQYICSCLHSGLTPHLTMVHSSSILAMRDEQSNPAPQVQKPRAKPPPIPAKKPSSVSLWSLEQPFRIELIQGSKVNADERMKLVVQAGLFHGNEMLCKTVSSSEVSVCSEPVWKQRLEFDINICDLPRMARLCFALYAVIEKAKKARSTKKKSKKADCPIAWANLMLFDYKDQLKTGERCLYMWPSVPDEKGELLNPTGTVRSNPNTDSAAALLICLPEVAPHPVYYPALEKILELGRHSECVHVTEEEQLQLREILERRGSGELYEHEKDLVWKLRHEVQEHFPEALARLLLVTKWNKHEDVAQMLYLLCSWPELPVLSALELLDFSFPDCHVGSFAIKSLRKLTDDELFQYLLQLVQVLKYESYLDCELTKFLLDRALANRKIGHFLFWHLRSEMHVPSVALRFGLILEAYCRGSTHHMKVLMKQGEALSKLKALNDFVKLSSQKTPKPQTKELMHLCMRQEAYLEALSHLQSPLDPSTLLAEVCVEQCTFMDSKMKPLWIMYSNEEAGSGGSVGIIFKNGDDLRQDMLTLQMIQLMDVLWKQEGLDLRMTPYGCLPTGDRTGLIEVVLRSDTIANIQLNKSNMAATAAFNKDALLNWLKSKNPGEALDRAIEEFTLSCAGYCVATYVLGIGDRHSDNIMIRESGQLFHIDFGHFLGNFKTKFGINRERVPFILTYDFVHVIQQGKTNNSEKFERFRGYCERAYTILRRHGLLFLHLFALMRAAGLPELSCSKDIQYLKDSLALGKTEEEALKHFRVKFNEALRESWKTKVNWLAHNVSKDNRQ

[17] = biological target: Serine/threonine-protein kinase PLK3 (Homo sapiens) (UniProt Q9H4B4); experiment: Binding affinity to wild-type human partial length PLK3 (A42 to L334 residues) expressed in HEK293 cells at 1 uM by Kinomescan method relative to control; assay type: cell-based
[18] = biological target: Ribosomal protein S6 kinase alpha-6 (Homo sapiens) (UniProt Q9UK32); experiment: Binding affinity to wild-type human partial length N-terminal RSK4 kinase domain 1 (M1 to E397 residues) expressed in HEK293 cells at 1 uM by Kinomescan method relative to control; assay type: cell-based
[19] = biological target: TGF-beta receptor type-1 (Homo sapiens) (UniProt P36897); experiment: Binding affinity to wild-type human partial length TGFBR1 (D179 to M503 residues) expressed in Escherichia coli BL21 at 1 uM by Kinomescan method relative to control
[20] = biological target: Tyrosine-protein kinase receptor TYRO3 (Homo sapiens) (UniProt Q06418); experiment: Binding affinity to wild-type human partial length TYRO3 (S497 to T814 residues) expressed in Escherichia coli BL21 at 1 uM by Kinomescan method relative to control
[21] = biological target: Serine/threonine-protein kinase WNK4 (Homo sapiens) (UniProt Q96J92); experiment: Binding affinity to wild-type human partial length WNK4 (A31 to D461 residues) expressed in HEK293 cells at 1 uM by Kinomescan method relative to control; assay type: cell-based

Row | SMILES | EC50 (Aurora kinase A) [nM] | Activity [1] [%] | Activity [2] [%] | Activity [3] [%] | Activity [4] [%] | Activity [5] [%] | Activity [6] [%] | Activity [7] [%] | Activity [8] [%] | Activity [9] [%] | Activity [10] [%] | Activity [11] [%] | Activity [12] [%] | Activity [13] [%] | Activity [14] [%] | Activity [15] [%] | Activity [16] [%] | Activity [17] [%] | Activity [18] [%] | Activity [19] [%] | other results
1 | CCC(=O)Nc1ccc(C(=O)Nc2ccc(Nc3ncc4c(n3)N(C)c3ccc(C)cc3C(=O)N4C)cc2)cc1 | 38 | 100 | 87 | 100 | 85 | 95 | 97 | 90 | 91 | 95 | 97 | 100 | 84 | 82 | 97 | 94 | 75 | 83 | 74 | 97 | Activity [20]: 91%; Activity [21]: 85%
2 | C=CC(=O)Nc1ccc(C(=O)Nc2ccc(Nc3ncc4c(n3)N(C)c3ccc(C)cc3C(=O)N4C)cc2)cc1 | 5.8 | 100 | 89 | 99 | 100 | 97 | 93 | 100 | 100 | 100 | 86 | 100 | 100 | 87 | 100 | 96 | 55 | 91 | 76 | 89 | Activity [20]: 92%; Activity [21]: 99%

— ChEMBL document CHEMBL4184148 (Bioorg Med Chem Lett, 2017)
